What all share (assay type): functional
Assay [1] is described as follows: Cytotoxicity against human UO31 cells assessed as cell growth at 10 uM after 48 hrs by sulforhodamine B assay relative to control. The following applies: UO-31, 48 h, read-out: Activity. The method, boiled down:
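NCI-60 single-dose screen. Cells were grown in RPMI 1640 with 5% FBS and 2 mM L-glutamine, seeded at 5000–40 000 cells/well according to doubling time, and pre-incubated 24 h at 37 °C, 5% CO2. Time-zero plates were TCA-fixed at dosing. Compound in DMSO was given at 10 μM for 48 h. Cells were then fixed in cold TCA, stained with 0.4% SRB, solubilised in 10 mM Tris base and read at 515 nm. Growth % was calculated from time-zero, control and treated absorbances.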

The subject of another assay is MCF7. The experiment in a line: Cytotoxicity against human MCF7 cells assessed as cell growth at 10 uM after 48 hrs by sulforhodamine B assay relative to control. The conditions noted are these: MCF7, 48 h, read-out: Activity. The method, boiled down:
(§1)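 Adherent cells were grown in RPMI 1640 with 5% FBS and 2 mM L-glutamine, seeded at 5000–40 000 cells/well by doubling time, and held 24 h at 37 °C, 5% CO2 before drug. Time-zero plates were TCA-fixed. Compound in DMSO, single dose 10 μM, 48 h. Cells were fixed with cold TCA (final 10%, 60 min, 4 °C) and stained with 0.4% SRB. Bound dye was dissolved in 10 mM Tris base and read at 515 nm. Percent growth was derived from time-zero, control and treated absorbances.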

The next assay has as its system MDA-MB-468. The experiment in a line: Cytotoxicity against human MDA-MB-468 cells assessed as cell growth at 10 uM after 48 hrs by sulforhodamine B assay relative to control. The following applies: MDA-MB-468, 48 h, read-out: Activity. The method, boiled down:
as §1

On to `Nc1nc(-c2ccccc2)c2ccnc(O)c2n1`, for which the values for the growth at 10 µM (in assay [1]; in the assay with MCF7; with MDA-MB-468) were 91.9%, 111% and 101%, respectively.
For `Nc1nc(Nc2ccccc2)c2ccnc(O)c2n1`, the growth at 10 µM stood at 73.7% in assay [1], 80.8% in the assay on MCF7 and 126% in the assay on MDA-MB-468.
As to `Nc1nc(-c2ccc(Cl)cc2)c2ccnc(O)c2n1`, the growth at 10 µM in assay [1] amounted to 96.9%; in the assay with MCF7, 94.1%; in the assay with MDA-MB-468, 108%.
For `Nc1nc(-c2cccc(F)c2)c2ccnc(O)c2n1`, the growth at 10 µM in assay [1] turned out to be 117%; in the assay with MCF7, 83.3%; in the assay on MDA-MB-468 it was 107%.
For the molecule `COc1nccc2c(Nc3ccc(Cl)cc3)nc(N)nc12`, the growth at 10 µM was found to be 42.9% in assay [1], 62.2% with MCF7 and 60% with MDA-MB-468.
Take `COc1ccc(Nc2nc(N)nc3c(OC)nccc23)cc1`: the values for the growth at 10 µM (in assay [1]; in the assay with MCF7; in the assay on MDA-MB-468) were 57.7%, 73% and 76.3%, respectively.
Taken in the same sequence, the figures for `Nc1nc(Sc2ccccc2)c2ccnc(O)c2n1` were 86.8%, 91.6% and 120%.
On to `COc1ccc(Nc2nc(N)nc3c(O)nccc23)cc1`, for which the growth at 10 µM in assay [1] is 64.6%; in the assay on MCF7 it was 79.7%; in the assay on MDA-MB-468 it was 118%.
On to `Nc1nc(Nc2ccc(Cl)cc2)c2ccnc(O)c2n1`, for which the results for the growth at 10 µM (in assay [1]; in the assay on MCF7; in the assay with MDA-MB-468) were 54.5%, 81% and 135%, respectively.
Regarding `COc1ccc(-c2nc(N)nc3c(O)nccc23)cc1`, the growth at 10 µM stood at 94.6% in assay [1], 95.7% in the assay with MCF7 and 110% with MDA-MB-468.
`COc1ccc(-c2nc(N)nc3c(OC)nccc23)cc1`: the growth at 10 µM in assay [1] was determined as 108%; in the assay with MCF7 it was 86.3%; with MDA-MB-468 it was 97.9%.
Take `COc1nccc2c(Nc3ccccc3)nc(N)nc12`: the growth at 10 µM in assay [1] was determined as 88.3%; with MCF7, 78.5%; in the assay with MDA-MB-468, 56.5%.
Consider `COc1nccc2c(-c3ccccc3)nc(N)nc12`, for which the figures for the growth at 10 µM (in assay [1]; in the assay with MCF7; with MDA-MB-468) were 93.8%, 96.5% and 98.2%, respectively.
For `COc1nccc2c(-c3ccc(Cl)cc3)nc(N)nc12` the same measures were 86.2%, 75.3% and 90.3%.
Consider `COc1nccc2c(Sc3ccccc3)nc(N)nc12`, for which the results for the growth at 10 µM (in assay [1]; in the assay with MCF7; with MDA-MB-468) were 75.3%, 91.9% and 112%, respectively.

The values above are taken from ChEMBL document CHEMBL3217692, “Synthesis and cytotoxicity evaluation of novel pyrido[3,4-d]pyrimidine derivatives as potential anticancer agents” (2012).
